Data set [1] is described as follows: folding enthalpy; higher = less favourable; fluorescence melt of hairpins on a sequencing array, two-state fit. The note with it: sodium 0.088 M. A digest of the protocol:
(§1)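 Melting temperature and folding enthalpy were derived from bootstrapped two-state fits. The fitted temperatures were raised by 9.35 °C to agree with UV melts, and four replicates were combined by inverse variance. The underlying data were Cy3 fluorescence images of library hairpins, with annealed Cy3 and quencher oligos, on a sequenced MiSeq flow cell in 50 mM Na-HEPES pH 8.0, 25 mM NaCl, taken in 2.5 °C steps up to 60 °C, normalised to pre-quench Cy3 and to control constructs.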

Data set [2] can be described thus: melting temperature; fluorescence melt of hairpins on a sequencing array, two-state fit, raised by 9.35 °C to match UV melts. As to conditions: sodium 0.088 M. In a few lines: as §1

As to GCGAACGAAAGTTTACGC ((((((....)))..))), the folding enthalpy in data set [1] was -21.2 kcal/mol. Moreover, in data set [2], the Tm was 43 °C.
For GCGAACGAAAGTTTTCGC ((((((....)))..))) the same measures were -26.6 kcal/mol and 44.1 °C.
Consider GCGAACGCGAAAGCGCGC (((..(((....)))))), for which the folding enthalpy in data set [1] was -14.7 kcal/mol. Also, the Tm in data set [2] was determined as 60.1 °C.
Take GCGAACGGAAACATTCGC (((((.(....).))))): the folding enthalpy in data set [1] is -32.7 kcal/mol. The Tm in data set [2] was determined as 48.2 °C.
The corresponding values for GCGAACGGAAACGCTCGC ((((.((....)).)))) are -41.5 kcal/mol and 55.7 °C.
For GCGAACGTCGC ((((...)))) the same measures were -18.8 kcal/mol and 45.8 °C.
In the case of GCGAAGCATCGC ((((....)))), the folding enthalpy in data set [1] was -8.14 kcal/mol. The Tm in data set [2] was found to be 59.5 °C.
For the sequence GCGAAGCGAAAGCAACGC (((..((....))..))), in data set [1], the folding enthalpy is -11 kcal/mol. For the same sequence, the Tm in data set [2] amounted to 48.4 °C.
The corresponding values for GCGAAGCGAAAGCAGCGC (((..((....))..))) are -16.6 kcal/mol and 57.7 °C.
In the case of GCGAAGCGAAAGCTAAGC ((..(((....)))..)), in data set [1], the folding enthalpy is -16.5 kcal/mol. The Tm in data set [2] was 54.4 °C.
For the sequence GCGAAGCGAAAGCTCCGC (((.(((....))).))), the folding enthalpy in data set [1] is -36.7 kcal/mol. Also, the Tm in data set [2] stood at 50.9 °C.
GCGAAGGGAAACCCTCGC ((((.((....)).)))): the folding enthalpy in data set [1] was -42.3 kcal/mol. For the same sequence, the Tm in data set [2] turned out to be 53.4 °C.
Turning to GCGAAGGGAAACTTTCGC (((((.(....).))))), the folding enthalpy in data set [1] was -30.2 kcal/mol. The Tm in data set [2] is 51 °C.
For GCGAAGGTCGC ((((...)))) the same measures were -15.3 kcal/mol and 49.9 °C.
The corresponding values for GCGAATCCTCGC ((((....)))) are -24.5 kcal/mol and 46.3 °C.
The corresponding values for GCGAATCGAAAGATGCGC (((.(((....))).))) are -42.4 kcal/mol and 60.6 °C.
Consider GCGAATTATCGC ((((....)))), for which the folding enthalpy in data set [1] is -21.3 kcal/mol. Besides, the Tm in data set [2] is 47.8 °C.
For the sequence GCGAATTGTCGC ((((....)))), in data set [1], the folding enthalpy was -17 kcal/mol. For the same sequence, in data set [2], the Tm is 46 °C.
With GCGACACGAAAGTGCGC (((.(((....)))))), the folding enthalpy in data set [1] was -22.7 kcal/mol. In data set [2], the Tm was determined as 63.9 °C.
For GCGACACTCGC ((((...)))) the same measures were -18.2 kcal/mol and 53.1 °C.
For the sequence GCGACAGCTCGC ((((....)))), the folding enthalpy in data set [1] is -9.44 kcal/mol. Also, in data set [2], the Tm came to 67 °C.
Turning to GCGACAGTTCGC ((((....)))), the folding enthalpy in data set [1] is -17.4 kcal/mol. For the same sequence, the Tm in data set [2] was found to be 47.7 °C.
Turning to GCGACATTTCGC ((((....)))), the folding enthalpy in data set [1] is -22 kcal/mol. Further, the Tm in data set [2] is 48.8 °C.
As to GCGACCAATCGC ((((....)))), the folding enthalpy in data set [1] is -23.6 kcal/mol. The Tm in data set [2] was determined as 44 °C.
For GCGACCAGTCGC ((((....)))) the same measures were -32.7 kcal/mol and 57.3 °C.
For GCGACCGAAAGGTAGCGC ((((((....)))..))) the same measures were -31.7 kcal/mol and 68.5 °C.
The corresponding values for GCGACCGAAAGGTATCGC ((((((....)))..))) are -27.7 kcal/mol and 50.5 °C.
On to GCGACCGAAAGGTGCGC ((((((....))).))), for which the folding enthalpy in data set [1] is -28.9 kcal/mol. Further, the Tm in data set [2] was found to be 67.1 °C.
For GCGACCGGAAACAGCCGC (((.(.(....).).))) the same measures were -21.1 kcal/mol and 32.5 °C.
Take GCGACCGGAAACGGTTGC ((.((((....)))).)): the folding enthalpy in data set [1] was -41.1 kcal/mol. Moreover, the Tm in data set [2] was found to be 64.6 °C.
GCGACCTCTCGC ((((....)))): the folding enthalpy in data set [1] is -18.6 kcal/mol. Further, in data set [2], the Tm is 46.9 °C.
As to GCGACGAGTCGC ((((....)))), the folding enthalpy in data set [1] was -36.6 kcal/mol. Also, in data set [2], the Tm was 60.6 °C.
For GCGACGATTCGC ((((....)))) the same measures were -15.9 kcal/mol and 44.6 °C.
Regarding GCGACGCGAAAGCCACGC (((..((....))..))), the folding enthalpy in data set [1] is -17.7 kcal/mol. Also, the Tm in data set [2] was 48.7 °C.
Turning to GCGACGCGAAAGCCTTGC ((.(.((....)).).)), the folding enthalpy in data set [1] was -12 kcal/mol. Moreover, in data set [2], the Tm was found to be 35.9 °C.
For GCGACGCGAAAGCGCTGC ((..(((....)))..)) the same measures were -17.5 kcal/mol and 57.1 °C.
As to GCGACGCGAAAGCTACGC (((..((....))..))), the folding enthalpy in data set [1] was -18.6 kcal/mol. The Tm in data set [2] worked out at 52.5 °C.
For GCGACGGGAAACCGTTGC ((.((((....)))).)) the same measures were -40 kcal/mol and 61 °C.
Turning to GCGACGTCTCGC ((((....)))), in data set [1], the folding enthalpy is -13.3 kcal/mol. Moreover, the Tm in data set [2] was determined as 54.2 °C.
GCGACTCCTCGC ((((....)))): in data set [1], the folding enthalpy was -23.9 kcal/mol. Also, in data set [2], the Tm came to 48.6 °C.
Turning to GCGACTCGTCGC ((((....)))), in data set [1], the folding enthalpy is -33.6 kcal/mol. In addition, in data set [2], the Tm turned out to be 68.3 °C.
For the sequence GCGACTGGAAACGGTTGC ((.((.(....).)).)), in data set [1], the folding enthalpy was -32.1 kcal/mol. For the same sequence, in data set [2], the Tm came to 43.9 °C.
For the sequence GCGACTGTCGC ((((...)))), in data set [1], the folding enthalpy is -33 kcal/mol. Moreover, the Tm in data set [2] was found to be 48 °C.
The corresponding values for GCGACTGTTCGC ((((....)))) are -22.5 kcal/mol and 47.8 °C.
The corresponding values for GCGACTTTCGC ((((...)))) are -21.8 kcal/mol and 49 °C.
In the case of GCGAGAAGTCGC ((((....)))), the folding enthalpy in data set [1] was -18.3 kcal/mol. The Tm in data set [2] amounted to 50.2 °C.
Take GCGAGAATTCGC ((((....)))): the folding enthalpy in data set [1] was -21.8 kcal/mol. Also, the Tm in data set [2] is 55.3 °C.
The corresponding values for GCGAGAGGAAACTCTCAC (.(((((....))))).) are -17.9 kcal/mol and 39 °C.
Turning to GCGAGAGTCGC ((((...)))), in data set [1], the folding enthalpy is -11.3 kcal/mol. Besides, the Tm in data set [2] came out at 55.5 °C.
As for GCGAGATGTCGC ((((....)))), in data set [1], the folding enthalpy is -19.1 kcal/mol. Further, in data set [2], the Tm amounted to 49.4 °C.
Regarding GCGAGCAATCGC ((((....)))), the folding enthalpy in data set [1] was -23.8 kcal/mol. Also, in data set [2], the Tm was 62.2 °C.
For GCGAGCACGAAAGTGCGC (((..(((....)))))), the folding enthalpy in data set [1] is -8.47 kcal/mol. Moreover, the Tm in data set [2] stood at 56.9 °C.
The corresponding values for GCGAGCATCGC ((((...)))) are -21.8 kcal/mol and 62.1 °C.
The corresponding values for GCGAGCCTTCGC ((((....)))) are -31 kcal/mol and 53.9 °C.
Take GCGAGCGAAAGCTAACGC ((((((....)))..))): in data set [1], the folding enthalpy was -22.7 kcal/mol. In addition, the Tm in data set [2] was 52.6 °C.
On to GCGAGCGAAAGCTGCGC ((((((....))).))), for which the folding enthalpy in data set [1] was -21.8 kcal/mol. Moreover, the Tm in data set [2] was found to be 68.9 °C.
For the sequence GCGAGCGGAAACGCCCAC (.(.(((....))).).), the folding enthalpy in data set [1] was -8.67 kcal/mol. Besides, in data set [2], the Tm came to 34.2 °C.
As for GCGAGCGGAAACGCCCGC (((.(((....))).))), in data set [1], the folding enthalpy was -35.4 kcal/mol. Moreover, in data set [2], the Tm is 58.4 °C.
Regarding GCGAGGATTCGC ((((....)))), the folding enthalpy in data set [1] was -22.7 kcal/mol. The Tm in data set [2] worked out at 54.7 °C.
For GCGAGGCGAAAGCACCGC (((..((....))..))) the same measures were -22.8 kcal/mol and 61.8 °C.
The corresponding values for GCGAGGCGAAAGCCAGGC ((..(((....)))..)) are -13.1 kcal/mol and 56.4 °C.
Regarding GCGAGGCGAAAGCCCTGC ((..(((....)))..)), in data set [1], the folding enthalpy is -11.9 kcal/mol. Moreover, the Tm in data set [2] was 57.6 °C.
Consider GCGAGGCGAAAGCGACGC (((..((....))..))), for which the folding enthalpy in data set [1] is -25.4 kcal/mol. In data set [2], the Tm was determined as 62.1 °C.
The corresponding values for GCGAGGCGAAAGCTACGC (((..((....))..))) are -24.3 kcal/mol and 62 °C.
For the sequence GCGAGGCGAAAGCTCCGC (((..((....))..))), in data set [1], the folding enthalpy is -25.2 kcal/mol. The Tm in data set [2] turned out to be 60 °C.
For the sequence GCGAGGCTCGC ((((...)))), in data set [1], the folding enthalpy is -28.5 kcal/mol. Also, the Tm in data set [2] was found to be 52.8 °C.
The corresponding values for GCGAGGGCTCGC ((((....)))) are -25.5 kcal/mol and 51 °C.
Regarding GCGAGGGGAAACCCCCGC (((.(((....))).))), in data set [1], the folding enthalpy was -27.5 kcal/mol. Moreover, the Tm in data set [2] worked out at 59.6 °C.
For GCGAGGGGAAACCTTCGC ((((.((....)).)))), in data set [1], the folding enthalpy is -35.4 kcal/mol. Moreover, the Tm in data set [2] amounted to 56.3 °C.
For GCGAGGGTTCGC ((((....)))), the folding enthalpy in data set [1] was -15.7 kcal/mol. Also, the Tm in data set [2] came to 49.3 °C.
The corresponding values for GCGAGGTTCGC ((((...)))) are -16.3 kcal/mol and 48.7 °C.
For GCGAGTACTCGC ((((....)))) the same measures were -30.6 kcal/mol and 56.6 °C.
Consider GCGAGTCGTCGC ((((....)))), for which the folding enthalpy in data set [1] was -22.3 kcal/mol. The Tm in data set [2] was determined as 53.1 °C.
The corresponding values for GCGAGTGGAAACGCTTGC ((.((.(....).)).)) are -22.3 kcal/mol and 48.6 °C.
On to GCGAGTTTCGC ((((...)))), for which the folding enthalpy in data set [1] was -17.3 kcal/mol. In data set [2], the Tm is 51 °C.
In the case of GCGATAACTCGC ((((....)))), the folding enthalpy in data set [1] was -21.1 kcal/mol. For the same sequence, in data set [2], the Tm was found to be 45.9 °C.
With GCGATAATCGC ((((...)))), the folding enthalpy in data set [1] was -20.7 kcal/mol. Further, the Tm in data set [2] stood at 44.4 °C.
For GCGATAATTCGC ((((....)))) the same measures were -23.5 kcal/mol and 48.2 °C.

(Values after the array DNA melting data of Ke et al. (doi:10.1101/2024.01.08.574731).)
